Laboratory results reported in ChEMBL document CHEMBL4396943, “The tetrahydroxanthone-dimer phomoxanthone A is a strong inducer of apoptosis in cisplatin-resistant solid cancer cells” (Bioorg Med Chem, 2019).
Calls of active or inactive are those of the source. The calls are words filed in the database; no cut-off is given here.

Tests used:
[1] = tested on: J82; test: Induction of apoptosis in human J82 cells assessed as depolarization of mitochondrial membrane potential at 20 uM incubated for 2 hrs by hoechst 33342 staining based fluorescence microscopy; type: functional, cell-based
How it was run: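 J82 cells treated 2 h with PXA, then labelled 20 min with TMRE plus Hoechst 33342. ΔΨm read by high-content fluorescence imaging. Untreated medium and 20 µM CCCP served as controls.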

[2] = tested on: J82; test: Induction of apoptosis in cisplatin resistant human J82 cells assessed as depolarization of mitochondrial membrane potential at 20 uM incubated for 2 hrs by hoechst 33342 staining based fluorescence microscopy; type: functional, cell-based
How it was run: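 J82CisR cells exposed 2 h, then labelled with TMRE and Hoechst 33342 for 20 min. TMRE signal imaged on a high-content fluorescence imaging platform. Untreated medium control and 20 µM CCCP positive control.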

[3] = tested on: A2780; test: Induction of apoptosis in human A2780 cells assessed as decrease in mitochondrial membrane potential at 20 uM incubated for 24 hrs by TMRE staining based flow cytometry; type: functional, cell-based
How it was run: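 Cells seeded overnight; medium switched to FBS-free just before treatment to avoid TMRE ester cleavage. Exposure 1 h, 2 h or 24 h, then TMRE staining for 20 min. Cells trypsinized, centrifuged at 4 °C and read by flow cytometry. Medium as negative control, 20 µM CCCP as positive control. […]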

[4] = tested on: A2780cisR; test: Induction of apoptosis in human A2780cisR cells assessed as decrease in mitochondrial membrane potential at 20 uM incubated for 24 hrs by TMRE staining based flow cytometry; type: functional, cell-based
How it was run: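 Cells seeded overnight; complete medium swapped for FBS-free medium just before treatment to avoid TMRE ester cleavage. Exposure to PXA for 1 h, 2 h or 24 h. TMRE staining 20 min, cells collected by trypsinisation, ΔΨm read by flow cytometry. Medium served as negative control, 20 µM CCCP as positive control. Mean ± SEM reported.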

[5] = tested on: A2780; test: Cell cycle arrest in human A2780 cells assessed as accumulation at G1 phase incubated for 24 hrs by propidium iodide staining based flow cytometry (reference value: 61.8%); type: functional
[6] = tested on: A2780cisR; test: Cell cycle arrest in human A2780cisR cells assessed as accumulation at G1 phase incubated for 24 hrs by propidium iodide staining based flow cytometry (reference value: 68.7%); type: functional
[7] = tested on: J82; test: Cell cycle arrest in human J82 cells assessed as accumulation at G1 phase incubated for 24 hrs by propidium iodide staining based flow cytometry (reference value: 69.6%); type: functional
[8] = tested on: J82; test: Cell cycle arrest in cisplatin resistant human J82 cells assessed as accumulation at G1 phase incubated for 24 hrs by propidium iodide staining based flow cytometry (reference value: 78.1%); type: functional

SMILES | Activity [1] | Activity [2] | Activity [3] | Activity [4] | Activity [5] [%] | Activity [6] [%] | Activity [7] [%] | Activity [8] [%]
N#CC(C#N)=NNc1cccc(Cl)c1 | Active | Active | Active | Active | – | – | – | –
CC(=O)O[C@H]1C(=O)[C@@]2(C)[C@H]([C@H](OC(=O)c3ccccc3)[C@]3(O)C[C@H](OC(=O)[C@H](O)[C@@H](NC(=O)c4ccccc4)c4ccccc4)C(C)=C1C3(C)C)[C@]1(OC(C)=O)CO[C@@H]1C[C@@H]2O [PACLITAXEL] | – | – | – | – | 22.6 | 21.3 | 35.1 | 29.1
